Measured values pooled from the literature.
Compare with care: the assays were run in different laboratories.
Target: Serine/threonine-protein kinase D3 (PRKD3, Homo sapiens, UniProt O94806)
Residues used in one study (O94806 1-890): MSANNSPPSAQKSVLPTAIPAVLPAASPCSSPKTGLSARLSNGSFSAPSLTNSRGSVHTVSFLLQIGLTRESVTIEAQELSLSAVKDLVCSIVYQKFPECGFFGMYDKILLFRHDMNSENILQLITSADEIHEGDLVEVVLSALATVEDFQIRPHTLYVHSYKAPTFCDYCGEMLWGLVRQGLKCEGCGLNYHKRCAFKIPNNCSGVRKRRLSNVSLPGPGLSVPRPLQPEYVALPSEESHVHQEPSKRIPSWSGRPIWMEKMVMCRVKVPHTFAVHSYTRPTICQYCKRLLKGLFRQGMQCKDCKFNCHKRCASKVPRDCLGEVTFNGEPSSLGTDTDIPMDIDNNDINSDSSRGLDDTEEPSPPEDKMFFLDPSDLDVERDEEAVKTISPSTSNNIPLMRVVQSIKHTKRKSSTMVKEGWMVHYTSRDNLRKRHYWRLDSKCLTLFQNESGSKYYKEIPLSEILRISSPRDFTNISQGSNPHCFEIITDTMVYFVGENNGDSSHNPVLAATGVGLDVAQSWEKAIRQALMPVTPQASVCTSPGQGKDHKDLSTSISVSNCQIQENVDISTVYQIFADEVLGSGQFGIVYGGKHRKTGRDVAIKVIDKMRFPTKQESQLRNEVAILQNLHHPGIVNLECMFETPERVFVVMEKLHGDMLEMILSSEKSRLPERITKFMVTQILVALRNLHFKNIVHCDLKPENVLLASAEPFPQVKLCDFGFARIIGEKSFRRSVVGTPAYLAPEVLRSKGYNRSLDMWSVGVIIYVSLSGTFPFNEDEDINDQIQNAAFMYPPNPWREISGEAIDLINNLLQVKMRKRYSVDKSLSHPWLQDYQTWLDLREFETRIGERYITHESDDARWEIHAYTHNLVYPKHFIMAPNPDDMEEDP

| SMILES | test | test system | setting | quantity | result |
| --- | --- | --- | --- | --- | --- |
| COc1cc2ncnc(Nc3ccc(F)c(Cl)c3)c2cc1OCCCN1CCOCC1 | cell-free assay |  | 0.5 µM | remaining signal | 76.3% |
| CCN1CCN(Cc2ccc(NC(=O)c3ccc(C)c(Oc4ccnc5[nH]ccc45)c3)cc2C(F)(F)F)CC1 | target engagement in cells, inhibitor, chemoproteomics | Huh-7 | 1 µM | inhibition | -12.7% |
| CN(C)CC#Cc1ccc(OCCCc2sc(N3CCc4cccc(C(=O)Nc5nc6ccccc6s5)c4C3)nc2C(=O)O)c(F)c1 | cell-free assay, competition with immobilised ligand |  | 1 µM | remaining binding | 93% |
| O=C1Nc2ccc(Cl)cc2C1=Cc1cc(Cl)c(O)c(Cl)c1 | cell-free assay |  | 0.5 µM | remaining signal | 80.7% |
| O=C(Nc1cnn(-c2csc(C(=O)NC3COC3)c2)c1)Nc1c(F)cccc1Cl | enzyme activity, inhibitor |  | 5 µM | remaining activity | 105% |
| Cc1nc(N2CC[C@@H](O)C2)ncc1-c1cc(C(F)(F)F)cc2[nH]ncc12 | binding, competition with immobilised ligand |  | 1 µM | remaining binding | 100% |
| Cc1ccc(C(=O)NCc2ccsc2)cc1C#Cc1cn(C(C)C)c2ncnc(N)c12 | enzyme activity, inhibitor |  | 1 µM | activity vs control | 101% |
| O=C1NC(=O)c2cc(Nc3ccc(F)cc3)c(Nc3ccc(F)cc3)cc21 | cell-free assay |  | 0.5 µM | remaining signal | 96.7% |
| CNC(=O)Nc1ccc2c(c1)CC[C@@]21OC(=O)N(CC(=O)N(Cc2ccc(F)cc2)[C@@H](C)C(F)(F)F)C1=O | cell-free assay, competition with immobilised ligand |  | 1 µM | remaining binding | 100% |
| COc1cccc2c(NCc3ccccc3)nc(-n3c(N)nc4ccccc43)nc12 | target engagement in cells, inhibitor, chemoproteomics |  | 20 mM | inhibition | -8.9% |
| CC(C)(C)c1nc(-c2cccc(NS(=O)(=O)c3c(F)cccc3F)c2F)c(-c2ccnc(N)n2)s1 | enzyme activity, inhibitor, radiometric |  | 1 µM | remaining activity | 100% |
| O=C(NCc1ncc(C(F)(F)F)cc1Cl)c1ccc2c(c1)C1(CCS(=O)(=O)CC1)[C@H](C1CC1)N2S(=O)(=O)c1ccc(F)cc1 | cell-free assay, competition with immobilised ligand |  | 1 µM | remaining binding | 100% |
| COc1cc2ncnc(Nc3ccc(Oc4ccccc4)cc3C)c2cc1OC | enzyme activity, inhibitor |  | 1 µM | inhibition | 10% |
| CO[C@@H](C)c1c(Nc2ccc([C@@H](N(C)C(=O)C3CCS(=O)(=O)CC3)C(F)(F)F)cc2)cnc2cc(Cl)nn12 | cell-free assay, competition with immobilised ligand |  | 1 µM | remaining binding | 93% |
| CCOc1cc(-c2nncn2C)ccc1Nc1ncc2cc(C)nc(NCC(C)(C)C)c2n1 | enzyme activity, inhibitor, FRET |  | 1 µM | inhibition | < 15% |
| O=C(Nc1ccc(Oc2ccc(F)cc2)cc1)N1CCc2ncccc2[C@H]1c1ccc(F)cc1 | cell-free assay, competition with immobilised ligand |  | 1 µM | remaining binding | 98% |
| Cn1c2c(c3ccc(Cl)c(Cl)c31)C(C#N)C(C)(C)NC2=O (stereo not drawn) | thermal stability, DSF |  | 10 µM | ΔTm | 1.9 °C |
| CN1CC(Oc2cnc(C#N)cc2-c2ccn3nc(NC(=O)C4CC4)cc3c2)C1 | enzyme activity, inhibitor |  | 1 µM | inhibition | -13% |
| CN1CCC2(CC1)NC(=O)c1c(c3ccc(Cl)c(Cl)c3n1C)C2C#N (racemic) | thermal stability, DSF |  | 10 µM | ΔTm | 2 °C |
| Cc1ccc(C(=O)Nc2ccc(CN3CCN(C)CC3)c(C(F)(F)F)c2)cc1C#Cc1cnc2cccnn12 | enzyme activity, inhibitor |  | 23.5 nM | remaining activity | 100% |
| CC(C)CC(=O)N1CCc2nc(-c3ccc(Br)cc3)nc(N(C)Cc3ccccc3)c2C1 | cell-free assay, competition with immobilised ligand |  | 0.1 µM | remaining binding | 100% |
| CC/C(=N\NC(=O)NCc1cccc(O)c1)c1ccc(O)c(C)c1O | enzyme activity, inhibitor |  | 0.1 µM | inhibition | 2.2% |
| CC1(C)NC(=O)c2[nH]c3c(Cl)c(Cl)ccc3c2C1C#N (stereo not drawn) | thermal stability, DSF |  | 10 µM | ΔTm | 0.8 °C |
| CCCCNc1ncc2c(-c3ccc(F)cc3)nn(C[C@H]3CC[C@H](N)CC3)c2n1 | target engagement in cells, inhibitor, chemoproteomics |  | 20 mM | inhibition | 48.7% |
